{"data": "Assay results gathered from unrelated publications", "organism": "Trypanosoma brucei", "read-out": "parasite growth", "note": "Protocols differ between the studies behind these lines."}
{"Compound": "NNC(=O)CN1C(=O)CNC2(C1=O)C1CC3CC(C1)CC2C3 (centres unmarked)", "setting": "pH 7.4, blood stage", "measurement": "IC50", "result": "118000 nM"}
{"Compound": "COC(=O)C1CCN(C(=O)c2ccc(SCc3cnc4nc(N)nc(N)c4n3)nc2)CC1", "test": "resazurin", "setting": "10 µM, 72 h", "measurement": "inhibition", "result": "16%"}
{"Compound": "COc1cc(Nc2nccc(Nc3ccc4c(C)n[nH]c4c3)n2)cc(OC)c1OC", "measurement": "EC50", "result": "631 nM"}
{"Compound": "COc1ccc(CNC(=O)c2ccc(CNCc3cnc4nc(N)nc(N)c4n3)cc2)cc1OC", "test": "resazurin", "setting": "10 µM, 72 h", "measurement": "inhibition", "result": "36%"}
{"Compound": "Cc1c2ccc(N(C)c3ccnc(Nc4cccc(S(N)(=O)=O)c4)n3)cc2nn1C", "measurement": "EC50", "result": "5010 nM"}
{"Compound": "CC1CS(=O)(=O)CCN1/N=C/c1ccc([N+](=O)[O-])o1 (centres unmarked)", "measurement": "IC50", "result": "3500 nM"}
{"Compound": "COc1cc2c(cc1Nc1nc(N3CCc4ccccc43)c3cc[nH]c3n1)N(C(=O)CN(C)C)CC2", "measurement": "EC50", "result": "100 nM"}
{"Compound": "Cc1ccc(C(=O)Nc2ccc(S(=O)(=O)O)c3cc(S(=O)(=O)O)cc(S(=O)(=O)O)c23)cc1NC(=O)c1cccc(NC(=O)Nc2cccc(C(=O)Nc3cc(C(=O)Nc4ccc(S(=O)(=O)O)c5cc(S(=O)(=O)O)cc(S(=O)(=O)O)c45)ccc3C)c2)c1", "test": "resazurin", "measurement": "IC50", "result": "60 nM"}
{"Compound": "Clc1ccc2c(c1)N(CCCN1CCN(CCCc3ccccc3)CC1)c1ccccc1S2", "measurement": "EC50", "result": "775 nM"}
{"Compound": "Nc1nc(N)c2nc(CNc3cccc4ccccc34)cnc2n1", "test": "resazurin", "setting": "10 µM, 72 h", "measurement": "inhibition", "result": "31%"}
{"Compound": "Cc1nn(C)c2cc(N(C)c3ccnc(Nc4cccc(S(N)(=O)=O)c4)n3)ccc12", "measurement": "EC50", "result": "316 nM"}
{"Compound": "CCOC(=O)C1CCN(C(=O)c2ccc(N(C)Cc3cnc4nc(N)nc(N)c4n3)cc2)CC1", "test": "resazurin", "setting": "10 µM, 72 h", "measurement": "inhibition", "result": "47%"}
{"Compound": "COc1ccc(-c2oc3ncnc(N)c3c2-c2ccc(NC(=O)Nc3cc(C(F)(F)F)ccc3F)cc2)cc1", "measurement": "EC50", "result": "1580 nM"}
{"Compound": "Nc1nc(N)c2nc(CNc3ccc(C(=O)c4ccccc4)cc3)cnc2n1", "test": "resazurin", "setting": "10 µM, 72 h", "measurement": "inhibition", "result": "76%"}
{"Compound": "NC(=O)CN1C(=O)CNC2(C1=O)C1CC3CC(C1)CC2C3 (centres unmarked)", "setting": "pH 7.4, blood stage", "measurement": "IC50", "result": "200000 nM"}
{"Compound": "Cc1ccc2nc(-c3ccc(F)c(F)c3)c(CN3CCC(Cc4ccccc4)CC3)n2c1", "setting": "48 h", "measurement": "EC50", "result": "16600 nM"}
{"Compound": "COc1cc2c(cc1Nc1nc(Nc3ccsc3C(N)=O)c3cc[nH]c3n1)N(C(=O)CN(C)C)CCC2", "measurement": "EC50", "result": "631 nM"}
{"Compound": "N=C(N)c1ccc(OCCCCCOc2ccc(C(=N)N)cc2)cc1", "measurement": "EC90", "result": "6.2 nM"}
{"Compound": "N=C(N)c1ccc(OCCCCCOc2ccc(C(=N)N)cc2)cc1", "measurement": "EC50", "result": "5.4 nM"}
{"Compound": "Nc1nccc(C#Cc2cncnc2Nc2ccc(OCc3cccc(F)c3)c(Cl)c2)n1", "measurement": "EC50", "result": "3160 nM"}
{"Compound": "Cc1cc(NC(=O)Nc2ccc3c(c2)OC(F)(F)O3)cc(C(F)(F)F)n1", "test system": "RHODESIENSE STIB900", "measurement": "IC50", "result": "5100 nM"}
{"Compound": "Cc1ccc(C(=O)Nc2ccc(S(=O)(=O)O)c3cc(S(=O)(=O)O)cc(S(=O)(=O)O)c23)cc1NC(=O)c1cccc(NC(=O)Nc2cccc(C(=O)Nc3cc(C(=O)Nc4ccc(S(=O)(=O)O)c5cc(S(=O)(=O)O)cc(S(=O)(=O)O)c45)ccc3C)c2)c1", "test": "resazurin", "test system": "RHODESIENSE STIB900", "measurement": "IC50", "result": "35 nM"}
{"Compound": "CN(Cc1cnc2nc(N)nc(N)c2n1)c1ccc(C(=O)N2CCCCC2)cc1", "test": "resazurin", "setting": "10 µM, 72 h", "measurement": "inhibition", "result": "48%"}
{"Compound": "Cc1ccc2nc(-c3ccc(F)c(F)c3)c(CN3CCN(C4CCCCC4)CC3)n2c1", "setting": "48 h", "measurement": "EC90", "result": "> 20000 nM"}
{"Compound": "CCS(=O)(=O)N(C)c1ccc(NC(=O)c2cccc(C(=N)N)c2)cc1OCc1ccc(C(=N)N)cc1", "measurement": "IC50", "result": "500 nM"}
{"Compound": "Nc1nc(N)c2nc(C(=O)NCc3ccccc3)cnc2n1", "test": "resazurin", "setting": "10 µM, 72 h", "measurement": "inhibition", "result": "19%"}
{"Compound": "Cc1ccc2nc(-c3ccc(Cl)cc3)cn2c1", "setting": "48 h", "measurement": "EC90", "result": "> 20000 nM"}
{"Compound": "O=C(Nc1ccnc(C(F)(F)F)c1)Nc1cccc2c1OC(F)(F)O2", "test system": "RHODESIENSE STIB900", "measurement": "IC50", "result": "14000 nM"}
{"Compound": "ClCCOC(c1ccccc1)c1ccccc1", "measurement": "EC50", "result": "32100 nM"}
{"Compound": "CS(=O)(=O)CCNCc1cc(-c2cc3c(Nc4ccc(OCc5cccc(F)c5)c(Cl)c4)ncnc3s2)cs1", "measurement": "EC50", "result": "794 nM"}
{"Compound": "COC(=O)C1CCN(C(=O)Cc2ccc(NCc3cnc4nc(N)nc(N)c4n3)cc2)CC1", "test": "resazurin", "setting": "10 µM, 72 h", "measurement": "inhibition", "result": "23%"}
{"Compound": "OC1c2ccccc2CCc2ccccc21", "measurement": "EC50", "result": "51300 nM"}
